Results gathered from unrelated publications.
Protocols differ between the studies behind these lines.
Target: Mitogen-activated protein kinase 12 (MAPK12, Homo sapiens, UniProt P53778)
Sequence (P53778 1-367, as in one of the studies): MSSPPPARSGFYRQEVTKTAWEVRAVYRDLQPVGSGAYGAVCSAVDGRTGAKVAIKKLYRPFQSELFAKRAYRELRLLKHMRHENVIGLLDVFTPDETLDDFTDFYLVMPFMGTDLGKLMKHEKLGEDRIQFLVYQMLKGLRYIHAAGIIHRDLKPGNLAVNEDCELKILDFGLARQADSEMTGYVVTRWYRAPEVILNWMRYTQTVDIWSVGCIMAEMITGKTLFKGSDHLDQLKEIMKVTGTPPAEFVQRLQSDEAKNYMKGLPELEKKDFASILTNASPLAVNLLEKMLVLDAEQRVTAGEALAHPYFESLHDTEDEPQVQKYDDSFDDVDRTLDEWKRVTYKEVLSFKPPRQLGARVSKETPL

| SMILES | effect on | action | technique | tested at | measurement | result |
| --- | --- | --- | --- | --- | --- | --- |
| O=c1[nH]c2ccccc2n1C1CCN(Cc2ccc(-c3[nH]c4cc5ncnc5cc4nc3-c3ccccc3)cc2)CC1 | cell-free assay |  |  | 0.5 µM | remaining signal | 93.1% |
| Cn1cc(-c2cc(F)cc(N3CCn4c(cc5c4CCCC5)C3=O)c2CO)cc(Nc2ccc(N3CCN(C4COC4)CC3)cn2)c1=O | enzyme activity | inhibitor |  | 0.1 µM | inhibition | 16% |
| Cn1cncc1[C@](O)(COc1ccc(C#N)cc1-c1ccc(OC(F)(F)F)cc1)c1ccc(C#N)cc1 | cell-free assay |  | competition with immobilised ligand | 1 µM | remaining binding | 100% |
| COc1ncccc1-c1cnn2ccc(N3CCN(C(=O)OC(C)C)CC3)nc12 | binding |  | competition with immobilised ligand | 1 µM | remaining binding | 100% |
| Cc1nn(C)cc1-c1nc2c(N3CCN(Cc4ccc(Cl)cc4)CC3)c(Cl)cnc2[nH]1 | binding |  | competition with immobilised ligand | 1 µM | remaining binding | 100% |
| CC(C)(C)c1cc(C=C(C#N)C#N)cc(Br)c1O | enzyme activity | inhibitor |  | 0.5 µM | remaining activity | 102% |
| Cn1cc(-c2cccc(N3CCc4c(sc5c4CC(C)(C)C5)C3=O)c2CO)cc(Nc2ccncn2)c1=O | enzyme activity | inhibitor |  | 1 µM | inhibition | 11% |
| Nc1ncc(-c2nc(N3CCOCC3)nc(N3CCOCC3)n2)c(C(F)F)n1 | binding |  | competition with immobilised ligand | 10 µM | remaining binding | 100% |
